This is an account of results in ChEMBL document CHEMBL4513216, “Probing the Open Global Health Chemical Diversity Library for Multistage-Active Starting Points for Next-Generation Antimalarials” (ACS Infect Dis, 2020).

The data set is described as follows: Toxicity liver stage against HepG2, at 10uM. It is filed as cell-based. On the set-up: test concentration 10 uM, cell line HepG2-A16-CD81EGFP. The settings on record: human, HepG2-A16-CD81EGFP cells; read-out: INHIBITION
The method in brief: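 Uninfected HepG2-A16-CD81EGFP cells, 3 × 10^3 per well, 1536-well, plated on prespotted compound at 10 μM final, parasite-free screening media added to match infected plates; puromycin 10 μM positive, DMSO 0.5% negative; run in parallel with 48 h PbLuc assay at 37 °C, 5% CO2; viability by CellTiter-Glo luminescence, normalized to controls.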
Consider `Cc1cnc(N2CCC3(CC2)CC(NC(=O)C(C)C)CO3)nc1` (centres undefined), for which the cytotoxicity at 10 µM came out at 8.19%.
For the compound `CC[C@@]1(O)CCN(C(=O)c2ccc(SC)cc2)C[C@H]1O`, the cytotoxicity at 10 µM is -17.5%.
On to `COc1c(CNC2CCN(C(=O)C(C)C)CC2)c(C(C)C)nn1C`, for which the cytotoxicity at 10 µM turned out to be 1.25%.
With `CC(NCCN1CCN(C(=O)C2CCCC2)CC1)c1cnn(C)c1` (centres undefined) the figure was -4.59%; with `CC(CNC(=O)c1cnccn1)Oc1cccc(Br)c1` (centres undefined), 1.25%; with `CC(C)N(C)C(=O)COc1ccc(-c2noc(C3CCCO3)n2)cc1` (centres undefined), 4.24%.
With `O=C(Cc1ccccc1)NCc1ccc(-c2ccccc2C(=O)O)cn1` the figure was -11.5%; with `Cc1ccc(N2CCC3(CCN(C(=O)c4ccsc4)C3)CC2)nn1`, -0.0395%.
For `O=C1CCCCCN1CCc1nc(-c2cccnn2)no1`, the cytotoxicity at 10 µM was -1.75%.
For `CCn1c(C2CCCN(Cc3cc(C)cc(C)c3)C2)nn(C)c1=O` (centres undefined), the cytotoxicity at 10 µM was -3.12%.
As for `CN(Cc1ccncc1)CC(c1cccs1)N1CCOCC1` (centres undefined), the figure is -15.7%; as for `COCc1cc(N(C)CCc2c(C)n[nH]c2C)ncn1`, 0.681%.
`CCc1nccn1C1CCCN(C(=O)c2ccc3[nH]cnc3c2)C1` (centres undefined): the cytotoxicity at 10 µM was -7.66%.
As for `COc1c(CNCc2ccc(C(=O)N(C)C(C)C)cc2)c(C)nn1C`, the figure is 33.2%.
For `CCCN1CCC(N2CCC(Cn3cc(C4CC4)nn3)CC2)CC1`, the cytotoxicity at 10 µM is -1.98%.
As for `Cc1nccn1CCC1CCCCN1Cc1cccc(CCN)c1` (centres undefined), the figure is 0.106%.
With `CN(C)S(=O)(=O)N1CCN(C(=O)c2ccc3ccn(C)c3c2)CC1` the figure was -7.56%.
With `Cc1cc(Br)c(O)c(-c2nc(N3CCCCC3)sc2C)c1` the figure was -7.13%; with `CCCn1cc(Cl)c(C(=O)N2C[C@@H](O)[C@H](Oc3ccccc3)C2)n1`, 5.31%; with `Fc1ccc(Oc2nccnc2C2CCN(C3CCOCC3)CC2)cc1`, -2.5%.
On to `Cc1cc(=O)c(C(=O)N(C)Cc2ccc(Cl)c(F)c2)c[nH]1`, for which the cytotoxicity at 10 µM is 9.39%.
With `Cc1nn(C)c(C)c1OCC(=O)NCC(O)Cc1ccccc1` (centres undefined), the cytotoxicity at 10 µM was -3.81%.
For the compound `Cc1cn2c(n1)CCC(NC(=O)c1[nH]nc(C)c1Br)C2` (centres undefined), the cytotoxicity at 10 µM is -17.6%.
As for `CC(c1nc(C2CC2)no1)N1CCc2c(ncn2C)C1` (centres undefined), the figure is 1.09%; as for `COC1CCN(C(=O)Cc2csc(-c3ccccc3)n2)CC1`, -6.75%; as for `CCN1CCc2onc(CNc3ncccn3)c2C1`, 0.927%.
With `Cc1nccc(CNC(=O)NCCC(=O)N2CCCc3ccccc32)n1` the figure was -0.457%.
With `Cc1cc(NC(=O)C(C)N2CCN(c3ccc(C#N)cc3F)CC2)no1` (centres undefined) the figure was 6.16%; with `Cn1ccnc1C1c2nc[nH]c2CCN1Cc1cccnc1` (centres undefined), 0.0371%.
As for `COc1nn(C)cc1C(=O)N1CCC(c2nnc(C(C)C)o2)CC1`, the cytotoxicity at 10 µM came to 13.5%.
Take `CN1CC=C(c2noc(CCC(=O)N3CCc4ccccc4C3)n2)CC1`: the cytotoxicity at 10 µM came out at 6.97%.
With `Cc1nonc1C(=O)N1CC[C@@]2(O)CCN(C3CCCCC3)C[C@H]2C1` the figure was -132%; with `O=C(NC1(c2nc(C3CC3)no2)CCCCC1)c1ccncc1`, -7.12%; with `COC(=O)CCC(=O)Nc1ccc(Br)c(C)n1`, 7.07%.
Consider `Cc1nc(COCC2CN(C(N)=O)Cc3nccn3C2)cs1` (centres undefined), for which the cytotoxicity at 10 µM was found to be 5.3%.
With `Cc1nc(C)c(CC(=O)NCc2ccc(F)cc2F)s1`, the cytotoxicity at 10 µM was -91.9%.
For `Cc1cnn(CC2CN(CC(=O)N3CCc4ccccc43)CCO2)c1` (centres undefined), the cytotoxicity at 10 µM was -0.77%.
As to `CCN1CCN(C(=O)NCc2cccnc2-n2cccn2)CC1`, the cytotoxicity at 10 µM was -7.97%.
As for `CCCN(CCOC)c1nc(C)nc2sccc12`, the cytotoxicity at 10 µM is -134%.
As for `NC(=O)C1CN(c2ncnc3c2Cc2ccccc2OC3)CCO1` (centres undefined), the figure is 0.0255%.
With `CC(C)c1cc(CN2CCN(c3cccnc3)CC2)n(C)n1` the figure was -0.0184%; with `Cn1nc(Br)c2c(NCCN)ncnc21`, 20.2%.
Turning to `O=C(O)c1ccnc(SCc2ccccc2)c1`, the cytotoxicity at 10 µM was -9.98%.
Turning to `CCn1[nH]c(C)c2c(C(F)(F)C(F)(F)F)cc(=O)nc1-2`, the cytotoxicity at 10 µM is -9.29%.
On to `Cc1ccc2c(c1)CCC2NCc1c(C)nn(CCO)c1C` (centres undefined), for which the cytotoxicity at 10 µM amounted to 11.2%.
With `COCC1c2nnn(CC3CC3)c2CCN1C(=O)c1cnccn1` (centres undefined) the figure was -140%; with `Nc1nc2c(c(N3CCOCC3)n1)CCN(C(=O)c1ccc[nH]1)CC2`, -2.02%.
With `CC(C)(C)OC(=O)Cn1cccc(S(=O)(=O)N2CCCCCC2)c1=O` the figure was -2.28%.
As for `O=C(c1cnc(-c2cccnc2)nc1)N1CCSCC1`, the cytotoxicity at 10 µM was determined as 0.431%.
With `Cc1ccsc1CCNC(=O)C1(Oc2cccnc2C)CCNCC1` the figure was -2.37%; with `Cc1cc(NC(=O)CCN2CCCCC2Cn2cccn2)no1` (centres undefined), 2.14%.
With `CCC(C)NC(=O)c1snnc1-c1ccc(OC)cc1` (centres undefined), the cytotoxicity at 10 µM was 6.93%.
In the case of `Cc1oncc1C(=O)N[C@@H]1CN(CC2CC2)C[C@@H]2CCCO[C@@H]21`, the cytotoxicity at 10 µM is -103%.
As for `O=C1NCc2ccccc2CC12CCCN(Cc1ccsc1)C2` (centres undefined), the figure is 11%.
With `CCCc1nnc(NC2CCN(C3CCSCC3)CC2)o1`, the cytotoxicity at 10 µM was -1.38%.
On to `CCC(C)(C)n1nnnc1C(c1cccs1)N1CCc2ccccc2C1` (centres undefined), for which the cytotoxicity at 10 µM is 0.237%.
Take `COc1ccccc1C(=O)N1CC(=O)N(CC2CC2)CC(O)C1` (centres undefined): the cytotoxicity at 10 µM was 5.99%.
With `O=C(NCCNS(=O)(=O)C1CCCCC1)c1ccccc1` the figure was -3.82%; with `Cc1csc2c(=O)n(C(C)Cc3cccnc3)cnc12` (centres undefined), 9.98%; with `CCN(CC)C(=O)COc1ccnc2cc(OC)ccc12`, -2.17%.
With `COc1ccnc(NCc2ccccc2Cn2cccn2)n1`, the cytotoxicity at 10 µM was -0.81%.
With `O=C(CN1CCOC(Cn2cccn2)C1)NC(C1CC1)C1CC1` (centres undefined) the figure was -42.1%; with `CCC(CC)C(=O)NC1CCCc2nc(N3CCOCC3)ncc21` (centres undefined), 4.99%.
With `N#Cc1ccc(NCCCOCC2CCOC2)c(F)c1` (centres undefined) the figure was 1.1%; with `CC(C)c1nc(CN(C)Cc2ccc(F)cc2)cs1`, -8.81%.
With `CCOCC(=O)N1CCc2nc(C)nc(NC(C)C)c2CC1` the figure was -98.7%; with `CC(C)(C)C(=O)N1CCC(c2nc(O)cc(-c3ccncc3)n2)CC1`, -22%.
Take `Cc1cc(C(F)F)nn1CC(=O)NCc1nccn1C`: the cytotoxicity at 10 µM was -2.17%.
In the case of `CCCc1nnc2sc(C3CCN(CCOC)CC3)nn12`, the cytotoxicity at 10 µM was found to be 6.76%.
Consider `CCCOc1ccc(CNCCn2cccn2)cc1`, for which the cytotoxicity at 10 µM amounted to 9.66%.
With `O=C(CN1CC(c2nc(C3CC3)no2)C1)NCC1CCCO1` (centres undefined) the figure was -6.66%; with `COc1cc(CNc2ccccc2Cl)ccc1OCC(=O)O`, 6.15%.
Take `CCCS(=O)(=O)CC(=O)N1CCCC1c1noc(C2CC2)n1` (centres undefined): the cytotoxicity at 10 µM worked out at 3.34%.
With `Cc1nc(C2CCCN(C(=O)c3cc(Cl)c[nH]3)C2)sc1C` (centres undefined) the figure was -21.5%; with `COCCN1CCN(C(C(=O)O)c2ccc(SC)cc2)CC1` (centres undefined), 1.75%.
With `CC(C)Oc1ccc(CNC(=O)NCc2ccncc2)cc1F` the figure was -18.3%; with `NC(=O)C1CCN(C(=O)NCc2cccnc2OCC(F)(F)F)C1` (centres undefined), -11.2%; with `Cc1cc(C)nc(NCc2cc3n(n2)CCCN(C(=O)C2CCC2)C3)n1`, -120%.
Regarding `CC(C)N1[C@H](CN2CCCC2)C[C@@H]2CN(Cc3cnn(C)c3)CC[C@@H]21`, the cytotoxicity at 10 µM was -147%.
With `CCn1cc(CN2CCN(CC(O)c3ccc(C)cc3C)CC2)c(C)n1` (centres undefined) the figure was -0.664%.
Turning to `CCCc1nnc(NCCCn2nc(C)c(Cl)c2C)o1`, the cytotoxicity at 10 µM was -0.351%.
As for `Cc1cc(C(=O)N2CCN(C)CC2)nn1CC(=O)NCc1cccs1`, the figure is -5.83%; as for `CC(C)CNC(=O)NC(=O)CNc1ccccc1SCC(C)C#N` (centres undefined), -8.05%; as for `CC(=O)Nc1ccc(S(=O)(=O)N2CCOC(Cn3ccnc3)C2)cc1` (centres undefined), 0.166%.
With `CO[C@H]1CN(C(=O)OC(C)(C)C)CC1NCc1cccn1C` (some centres undefined) the figure was -44%; with `O=C(NCCCn1cccn1)C1(c2cccc(Cl)c2)CC1`, 17.9%.
As for `Cc1nn(C)c(N2CCOCC2)c1CNC1CCN(C(C)(C)C)CC1`, the figure is -3.66%; as for `Cc1cccc(C(=O)N2CCC(Cc3cnc4[nH]ccc4c3)CC2)n1`, 12.2%.
Consider `Cc1oc(-c2ccsc2)nc1CC(=O)NCC(=O)Nc1cn[nH]c1`, for which the cytotoxicity at 10 µM is -1.36%.
Turning to `N#Cc1csc(CNCCOc2ccc(Cl)cn2)c1`, the cytotoxicity at 10 µM was -5.59%.
For the compound `CN(C)C(=O)N1CCn2nc(CNC(=O)CCc3ccccn3)cc2C1`, the cytotoxicity at 10 µM was -3.32%.
As for `CCN1CC2(CC1=O)CN(Cc1ccco1)CCN(C(=O)C(C)C)C2` (centres undefined), the cytotoxicity at 10 µM is -4.51%.
With `CSc1nccn1-c1cccc(C(=O)NCC2CC2)c1` the figure was -10.6%; with `CCc1nc(CN2CCCN(C(=O)C3CCOCC3)CC2)cs1`, -8.11%.
`CC(C)CN1CCCn2nc(CNC(=O)NC(C)(C)C)cc2C1`: the cytotoxicity at 10 µM is -4.54%.
As for `Cn1c(CO)cnc1SC(C(=O)NC1CC1)c1ccccc1` (centres undefined), the cytotoxicity at 10 µM is -56%.
As for `CCCN(C)C(=O)c1ccc2c(c1)[nH]c(=O)n2CCOCC`, the figure is -30.6%.
With `CCOCC1CN(C(=O)CC2=CCCCC2)Cc2nnn(C)c21` (centres undefined) the figure was -110%; with `O=C(CN1CCCNC1=O)Nc1ccccc1SC(F)(F)F`, 12.7%.
